In ChEMBL document CHEMBL1926607 (J Med Chem, 2011) one finds Ki data, which are given here for 1 compound.

This experiment deals with T1, Adrenergic receptor alpha-1 (Rattus norvegicus, UniProt P15823+P23944+P43140).
T1 sequence (P15823 whole entry): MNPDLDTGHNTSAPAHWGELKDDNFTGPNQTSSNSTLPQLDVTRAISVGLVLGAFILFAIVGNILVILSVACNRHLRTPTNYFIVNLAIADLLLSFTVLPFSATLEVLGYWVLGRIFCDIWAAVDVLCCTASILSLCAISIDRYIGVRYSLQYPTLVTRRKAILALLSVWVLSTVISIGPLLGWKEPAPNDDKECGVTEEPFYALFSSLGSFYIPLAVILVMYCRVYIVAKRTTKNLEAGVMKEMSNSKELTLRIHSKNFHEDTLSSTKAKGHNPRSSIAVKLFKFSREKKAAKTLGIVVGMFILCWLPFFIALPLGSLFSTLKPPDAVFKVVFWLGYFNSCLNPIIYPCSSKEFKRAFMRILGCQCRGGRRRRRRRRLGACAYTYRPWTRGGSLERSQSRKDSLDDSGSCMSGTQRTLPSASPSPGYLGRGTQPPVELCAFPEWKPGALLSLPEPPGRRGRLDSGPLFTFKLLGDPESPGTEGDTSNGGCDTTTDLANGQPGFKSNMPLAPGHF
T1 sequence (P23944 whole entry): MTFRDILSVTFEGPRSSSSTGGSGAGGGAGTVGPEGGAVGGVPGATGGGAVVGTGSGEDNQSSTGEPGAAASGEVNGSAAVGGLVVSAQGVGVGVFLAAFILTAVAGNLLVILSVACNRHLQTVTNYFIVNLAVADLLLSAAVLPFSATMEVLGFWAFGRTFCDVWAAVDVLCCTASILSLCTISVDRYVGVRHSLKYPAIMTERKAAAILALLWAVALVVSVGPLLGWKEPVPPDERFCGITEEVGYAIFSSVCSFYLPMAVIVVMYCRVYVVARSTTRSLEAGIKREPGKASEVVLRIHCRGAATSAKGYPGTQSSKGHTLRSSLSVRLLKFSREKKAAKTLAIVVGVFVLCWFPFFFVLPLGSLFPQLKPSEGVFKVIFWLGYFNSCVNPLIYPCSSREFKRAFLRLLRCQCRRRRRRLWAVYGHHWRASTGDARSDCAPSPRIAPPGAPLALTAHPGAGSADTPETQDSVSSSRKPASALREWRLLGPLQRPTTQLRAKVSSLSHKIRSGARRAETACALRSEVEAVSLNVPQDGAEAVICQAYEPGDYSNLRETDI
T1 sequence (P43140 whole entry): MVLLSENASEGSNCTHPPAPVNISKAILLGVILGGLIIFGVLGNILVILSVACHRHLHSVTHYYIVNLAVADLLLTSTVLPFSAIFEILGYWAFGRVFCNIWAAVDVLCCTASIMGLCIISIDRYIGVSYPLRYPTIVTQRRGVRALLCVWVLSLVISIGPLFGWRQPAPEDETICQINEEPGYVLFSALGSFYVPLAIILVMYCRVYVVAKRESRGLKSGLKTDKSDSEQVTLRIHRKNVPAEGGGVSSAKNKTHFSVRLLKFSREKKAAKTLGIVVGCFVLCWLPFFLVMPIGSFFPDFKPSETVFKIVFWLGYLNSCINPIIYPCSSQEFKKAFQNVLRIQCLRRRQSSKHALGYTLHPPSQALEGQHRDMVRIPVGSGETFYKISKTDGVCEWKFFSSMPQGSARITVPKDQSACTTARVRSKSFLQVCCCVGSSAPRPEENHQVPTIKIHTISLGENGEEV
Put plainly: Displacement of [3H]prazosin from alpha1 adrenoceptor in Sprague-Dawley albinus rat cerebral cortex membranes after 30 mins. It is filed as cell membranes, Membrane. The method in brief:
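Rat cerebral cortex membranes (about 250 μg protein; male Sprague–Dawley, 180–200 g) in 50 mM Tris-HCl with 10 mM MgCl2, pH 7.4. Incubation was 30 min at 25 °C with 0.2 nM [3H]prazosin and six competitor concentrations. Nonspecific binding was set with 10 μM phentolamine.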
For orientation: In a radioligand displacement assay an active substance lowers the binding of a labelled ligand.

The structures appear in SMILES notation.

As for `Cl.O=C1C2CCCN2C(=O)CN1CCCCNCC1CCc2ccccc2O1` (stereo unspecified), the Ki was found to be 107 nM.

As usually defined, the Ki is the equilibrium dissociation constant of an inhibitor or competing ligand from its target. A higher Ki goes with weaker binding.
